Data from ChEMBL document CHEMBL1125375, “Synthesis and structure-activity relationships of acyclic omega chain conjugated diene analogues of enisoprost” (1992).
Activity calls are given as the source filed them. The calls are words filed in the database; no cut-off is given here.

What was measured:
Rattus norvegicus = assay: Compound was evaluated for diarrheagenic side effects in adult male rats by intragastric administration; format: functional; conditions: po
Outline: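 Adult Charles River male rats, 210–230 g, individually housed, fasted 24 h with water ad libitum. Logarithmically graded prostaglandin doses given orally (N = 6–12). Diarrhea scored all-or-none for 8 h after dosing.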

[1] = Selectivity ratio was evaluated by the quotient of diarrheal ED50 value divided by antisecretory ED50 x 10 E-3; format: functional
Outline: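 Quotient of diarrheal ED50 (male rats, oral graded doses, all-or-none diarrhea over 8 h) over antisecretory ED50 (Pavlov pouch beagles, intrapouch dosing, percent reduction of food-stimulated 4-h total acid output). Antisecretory ED50 from linear regression of dose-response, 3–6 doses and 2–4 dogs per dose.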

Canis familiaris [2] = assay: Gastric antisecretory activity in food stimulated pavlov dogs by intrapouch administration; format: functional; conditions: Canis lupus familiaris
Outline: (§1)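 Adult female beagles (6–11 kg) with innervated Pavlov gastric pouches, food-deprived 14 h with water. After 30 min basal collection, prostaglandin in buffer-ethanol vehicle given into pouch via Thomas cannula; 30 min later pouch emptied and secretion stimulated by feeding canned dog food. Juice collected at 30-min intervals over 4 h; total acid output = volume × acidity. Percent reduction from control over 4 h.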

Canis familiaris [3] = assay: Gastric antisecretory activity in food stimulated pavlov dogs by intrapouch administration; Inactive at 3.0 ug/Kg; format: functional, organism-based; conditions: Canis lupus familiaris; outline: as §1

Row | SMILES | ED50 (Rattus norvegicus) | Ratio [1] | ED50 (Canis familiaris [2]) | ED50 (Canis familiaris [3])
1 | C/C=C/C=C/[C@](C)(O)C/C=C/[C@H]1[C@H](O)CC(=O)[C@@H]1CC/C=C\CCC(=O)OC | 250 µg/kg | 8 | 0.03 µg/kg | 
2 | C=C(C)/C=C/[C@](C)(O)C/C=C/[C@H]1[C@H](O)CC(=O)[C@@H]1CC/C=C\CCC(=O)OC | 420 µg/kg | 210 | 0.002 µg/kg | 
3 | CCCCC(C)(O)C/C=C/[C@H]1[C@H](O)CC(=O)[C@@H]1CC/C=C\CCC(=O)OC (stereo not given in full) [ENISOPROST] | 49 µg/kg | 2 | 0.023 µg/kg | 
4 | C=C/C=C/[C@](C)(O)C/C=C/[C@H]1[C@H](O)CC(=O)[C@@H]1CC/C=C\CCC(=O)OC | 243 µg/kg | 35 | 0.007 µg/kg | 
5 | C/C=C(C)/C=C/[C@](C)(O)C/C=C/[C@H]1[C@H](O)CC(=O)[C@@H]1CC/C=C\CCC(=O)OC | 185 µg/kg | 62 | 0.003 µg/kg | 
6 | C=C/C=C(\C)[C@](C)(O)C/C=C/[C@H]1[C@H](O)CC(=O)[C@@H]1CC/C=C\CCC(=O)OC | > 3160 µg/kg |  |  | inactive
7 | C/C=C\C=C\[C@](C)(O)C/C=C/[C@H]1[C@H](O)CC(=O)[C@@H]1CC/C=C\CCC(=O)OC | 306 µg/kg | 34 | 0.009 µg/kg | 
8 | COC(=O)CC/C=C\CC[C@H]1C(=O)C[C@@H](O)[C@@H]1/C=C/C[C@@](C)(O)/C=C/C(C)=C(C)C | > 3160 µg/kg | > 53 | 0.06 µg/kg | 
9 | COC(=O)CC/C=C\CC[C@H]1C(=O)C[C@@H](O)[C@@H]1/C=C/C[C@@](C)(O)/C=C/C=C(C)C | > 3160 µg/kg | > 53 | 0.06 µg/kg | 
10 | C=C/C(C)=C/[C@](C)(O)C/C=C/[C@H]1[C@H](O)CC(=O)[C@@H]1CC/C=C\CCC(=O)OC | 1030 µg/kg | 1.4 | 0.71 µg/kg | 
11 | COC(=O)CC/C=C\CC[C@H]1C(=O)C[C@@H](O)[C@@H]1/C=C/C[C@@](C)(O)/C=C/C1=CCCC1 | > 3160 µg/kg | > 158 | 0.02 µg/kg | 
12 | C/C=C(C)\C=C\[C@](C)(O)C/C=C/[C@H]1[C@H](O)CC(=O)[C@@H]1CC/C=C\CCC(=O)OC | 1230 µg/kg | 76 | 0.016 µg/kg | 
